# In the library only some 5.9% were active in any assay of this set; here they are far more common.
# T cruzi growth-1 – T. cruzi intracellular proliferation inhibitors, primary screen, cell-based, beta-gal Tulahuen parasites, NIH3T3 host, luminescence | 77,000 compounds, 5.9% hits | inhibition, % at 8.34 µM | T. cruzi beta-gal in NIH3T3, GalScreen luminescence, 90 h | AID 624255, 2012;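 active means mean inhibition above about 93%, with at least 55% of replicates each passing it, limit read from the data, passing the limit was not always enough; inconclusive means only one of those two conditions holds; inactive means neither condition holds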
# Pf Dd2 inh – P. falciparum Dd2 growth inhibitors, primary screen, SYBR Green fluorescence, single dose replicates; 94,000 compounds, 2.3% hits; 72 h; stronger effect = lower value; activity change, % at 10 µM; in the data active means activity change below about -80%; inconclusive means no clear call, values can overlap the other calls
# IDH1 R132H inh – inhibitors of IDH1 R132H reductase, primary screen, biochemical, plate reader, single point; Isocitrate dehydrogenase [NADP] cytoplasmic (Homo sapiens), O75874; diaphorase/resazurin fluorescence, 60 min; inhibition, % at 10 µM; 70,000 compounds, 0.18% hits; AID 624101, 2012; in the data active means inhibition above about 34%; inconclusive means no clear call, values can overlap the other calls; inactive means below about 11%;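 further: 0% = DMSO and 100% = no enzyme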
# GASC1 inh – inhibitors of GASC-1 (KDM4C) histone demethylase, primary screen, biochemical, single concentration HTS; 96,000 compounds, 0.15% hits; AID 720574, 2013; inhibition, % at 12.5 µM; GST-KDM4C 2-372, H3K9me3 peptide, LANCE TR-FRET;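 active means mean replicate inhibition above about 25%, with at least 55% of replicates also reaching it, limit read from the data, passing the limit was not always enough; inconclusive means only one of those two conditions met; inactive means neither condition met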
# Target sequence (Q9H3R0 2-372 limits assumed): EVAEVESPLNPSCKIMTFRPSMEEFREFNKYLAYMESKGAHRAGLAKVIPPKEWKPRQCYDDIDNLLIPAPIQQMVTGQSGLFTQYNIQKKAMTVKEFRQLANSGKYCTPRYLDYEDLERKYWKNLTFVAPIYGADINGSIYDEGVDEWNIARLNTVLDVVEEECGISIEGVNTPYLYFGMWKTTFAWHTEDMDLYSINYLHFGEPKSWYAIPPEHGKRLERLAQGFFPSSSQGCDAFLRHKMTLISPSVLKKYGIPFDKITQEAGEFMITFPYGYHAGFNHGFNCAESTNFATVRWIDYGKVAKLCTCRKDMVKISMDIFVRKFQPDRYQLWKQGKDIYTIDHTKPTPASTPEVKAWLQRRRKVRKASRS
#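 Test system: N-terminal GST-fused human GASC-1 (KDM4C) fragment, residues 2-372; quantity: GASC-1 enzyme at 10 nM final in reaction; dosing: single dose; schedule: 30 min demethylation and 1 h detection at room temperature; signal: LANCE TR-FRET, excitation 340 nm, emissions 618 and 671 nm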
# T cruzi growth-2 – T. cruzi intracellular proliferation inhibitors, confirmation, cell-based, NIH3T3 host, beta-gal parasite, luminescence, cherry-pick; T. cruzi beta-gal in NIH3T3, GalScreen luminescence, 90 h; inhibition, % at 8.35 µM; shares compounds with T cruzi growth-1; 5,600 compounds, 72% hits;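 active means mean replicate inhibition above about 95% and at least 55% of replicates individually reaching it, limit read from the data; inconclusive means only one of the two criteria is met; inactive means neither criterion is met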
# T cruzi growth-3 – inhibitors of intracellular T. cruzi replication, confirmation, NIH3T3 host cells, beta-gal parasites, cherry-pick, set 2 | shares compounds with T cruzi growth-1 | T. cruzi beta-gal in NIH3T3, GalScreen luminescence, 90 h | inhibition, % at 2.09 µM | 5,600 compounds, 21% hits | AID 651740, 2012;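 active means mean inhibition above about 95%, with at least 55% of replicates also reaching it, limit read from the data; inconclusive means meets just one of the two conditions; inactive means meets neither condition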;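 further: plate controls were neutral control median for no effect and positive control median for full effect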
# NIH3T3 tox – cytotoxicity in mouse NIH/3T3 fibroblasts, confirmation, cytotoxicity control for T. cruzi proliferation inhibitor project, cell-based, cherry-pick, single point | 5,600 compounds, 14% hits | shares compounds with T cruzi growth-1 | NIH/3T3 viability, CellTiter-Glo ATP luminescence, 90 h | cytotoxicity (signal decrease), % at 8.35 µM;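 active means mean signal decrease across replicates above about 35% based on untreated-well scatter, with enough replicates individually passing, limit read from the data; inconclusive means no rule stated though some were filed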;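 further: 0% = median of neutral control wells and 100% = median of positive control wells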
# 3T3 cytotox 2 – NIH/3T3 fibroblast cytotoxicity, confirmation, cytotoxicity control, cell-based, cherry-pick, single point, set 2. NIH/3T3 viability, CellTiter-Glo ATP luminescence, 90 h. shares compounds with T cruzi growth-1. 5,600 compounds, 56% hits. inhibition, % at 24.9 µM;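 active means mean loss of cell viability signal at or above a set limit, and enough replicates individually reaching it; inconclusive means meets only the mean limit or only the replicate share; inactive means meets neither condition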;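 further: 0% = median of neutral control wells and 100% = median of positive control wells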
# The depositor's hits bear a star; ? = inconclusive; . = no result shown.
SMILES,T cruzi growth-1,Pf Dd2 inh,IDH1 R132H inh,GASC1 inh,T cruzi growth-2,T cruzi growth-3,NIH3T3 tox,3T3 cytotox 2
C[C@@H]1CN([C@H](C)CO)C(=O)Cc2cc(NS(=O)(=O)c3ccc(Cl)cc3)ccc2O[C@H]1CN(C)Cc1ccc(Oc2ccccc2)cc1,46.8,-5.1,0.4,-1.3,.,.,.,.
CC(C)NC(=O)Nc1cccc2c1O[C@H](CN(C)Cc1ccc(Oc3ccccc3)cc1)[C@@H](C)CN([C@@H](C)CO)C2=O,?,-63.9,0.7,-1.5,100.4*,83.4,-15.2,103.9*
COc1ccc(CNC(=O)c2cc3c(c(-c4cccc(-c5cccc(C#N)c5)c4)n2)[C@H](CCO)N([S@@](=O)C(C)(C)C)C3)cc1,89.8,-79.6,0.0,-10.4,.,.,.,.
C[C@H](CO)N1C[C@H](C)[C@H](CN(C)Cc2ccc(C(F)(F)F)cc2)OCCCC[C@H](C)Oc2ccc(NS(=O)(=O)c3cccs3)cc2C1=O,.,-37.8,.,1.2,.,.,.,.
C[C@@H]1CCCCO[C@@H](CN(C)Cc2ccc3c(c2)OCO3)[C@@H](C)CN([C@@H](C)CO)C(=O)c2cc(NS(=O)(=O)c3ccc(F)cc3)ccc2O1,114.6*,-36.4,.,-0.1,101.8*,49.8,25.5,93.6*
CC(C)CC#Cc1ccc2c(c1)O[C@H](CN(C)C(=O)C1CC1)[C@@H](C)CN([C@H](C)CO)S2(=O)=O,85.7,-41.2,.,-0.6,.,.,.,.
OC[C@@H]1[C@@H](c2ccc(/C=C/c3ccccc3)cc2)[C@H]2CN(Cc3cccnc3)CCCCN12,86.5,-75.8,.,-0.6,.,.,.,.
CN(C)C(=O)c1ccc(-c2ccc([C@@H]3[C@@H](CO)N4CCCCN(C(=O)C5CCC5)C[C@@H]34)cc2)cc1,-0.8,-56.0,.,.,.,.,.,.
C[C@@H]1CN([C@H](C)CO)S(=O)(=O)c2ccc(C#CCN(C)C)cc2O[C@H]1CN(C)C(=O)c1ccccc1F,93.1,-43.1,-0.2,1.2,.,.,.,.
O=C(C[C@H]1C[C@H]2c3cc(NS(=O)(=O)c4ccc(F)cc4)ccc3O[C@H]2[C@H](CO)O1)NCc1ccccc1,-31.1,-44.2,-0.1,-4.1,.,.,.,.
CC(C)CC#Cc1ccc2c(c1)O[C@H](CN(C)C(=O)Cc1ccccc1)[C@H](C)CN([C@@H](C)CO)S2(=O)=O,121.0*,-30.9,-1.0,3.1,99.2*,94.5,17.8,99.8*
C[C@H](CO)N1C[C@H](C)[C@@H](CN(C)C(=O)Cc2ccccc2)Oc2cc(C#Cc3ccccc3F)ccc2S1(=O)=O,123.5*,?,0.2,-4.1,85.4,91.7,-0.7,0.9
O=C(C[C@@H]1CC[C@@H]2[C@H](COC[C@H](O)CN2Cc2ccc(Oc3ccccc3)cc2)O1)N1CCN(c2ccccc2)CC1,115.2*,-69.8,.,0.2,87.6,69.6,3.8,103.9*
O=C(C[C@H]1CC[C@H]2[C@@H](COC[C@H](O)CN2C(=O)Nc2ccc(Cl)cc2)O1)NCCc1ccncc1,78.1,0.3,.,0.0,.,.,.,.
C[C@@H]1CN([C@@H](C)CO)S(=O)(=O)c2ccc(C3=CCCC3)cc2O[C@H]1CN(C)C(=O)C1CCCCC1,?,-22.4,.,-0.7,90.7,60.2,26.2,41.2*
NNC(=O)CCCCCCC(=O)Nc1ccccc1O,.,.,0.4,.,.,.,.,.
COCC(=O)Nc1ccc2c(c1)[C@H]1C[C@H](CC(=O)NCc3ccc(-c4ccccc4)cc3)O[C@H](CO)[C@H]1O2,111.5*,-49.7,-0.7,4.1,69.7,28.3,-18.8,17.8
CO[C@@H]1CN(C)C(=O)c2ccc(NC(=O)c3ccc(-c4ccccc4)cc3)cc2OC[C@H](C)NC[C@@H]1C,-9.9,?,0.0,-4.4,.,.,.,.
COc1ccc(S(=O)(=O)Nc2ccc3c(c2)C(=O)N([C@@H](C)CO)C[C@@H](C)[C@@H](CN(C)Cc2ccc(Cl)c(Cl)c2)OCCCC[C@@H](C)O3)cc1,.,-67.8,0.1,1.4,.,.,.,.
Cc1noc(C)c1NC(=O)Nc1ccc2c(c1)C(=O)N(C)[C@@H]1CC[C@@H](CC(=O)N[C@H]3CCN(Cc4ccccc4)C3)O[C@H]1CO2,102.3*,8.4,.,2.1,16.5,-25.4,-1.4,-1.1
C[C@H]1CN([C@@H](C)CO)S(=O)(=O)c2ccc(C#CC3CC3)cc2O[C@H]1CN(C)Cc1ccccc1F,106.3*,-10.6,-0.8,14.1,106.1*,76.6,11.3,106.6*
C[C@H](NC(=O)C[C@@H]1C[C@@H]2c3cc(NC(=O)NC4CCCCC4)ccc3O[C@@H]2[C@@H](CO)O1)c1ccccc1,34.4,-14.3,-0.1,0.2,.,.,.,.
COCC(=O)Nc1ccc2c(c1)[C@@H]1C[C@@H](CC(=O)NCc3ccc(-c4ccccc4)cc3)O[C@@H](CO)[C@@H]1O2,?,-8.6,-1.2,1.7,34.5,-42.8,36.8*,23.3
C[C@@H]1CCCCO[C@H](CN(C)C(=O)Nc2ccc(C(F)(F)F)cc2)[C@@H](C)CN([C@H](C)CO)C(=O)c2cc(NC(=O)Nc3ccc(C(F)(F)F)cc3)ccc2O1,102.6*,-2.3,-2.2,0.1,101.4*,?,0.9,15.7
O=C(c1ccc2c(c1)OCO2)N1CCCCN2[C@H](C1)[C@H](c1ccc(-c3ccccc3)cc1)[C@@H]2CO,57.5,-14.2,.,0.0,.,.,.,.
COc1ccc(NC(=O)Nc2ccc3c(c2)C(=O)N([C@@H](C)CO)C[C@H](C)[C@@H](CN(C)S(=O)(=O)c2ccc(OC)cc2)OCCCC[C@H](C)O3)cc1,?,-61.1,.,-0.4,108.5*,23.2,17.6,3.3
CN1C(=O)c2cc(NC(=O)c3ccccc3Cl)ccc2OC[C@H]2O[C@H](CC(=O)O)CC[C@H]21,9.8,-3.6,.,-0.9,.,.,.,.
N#C[C@@H]1[C@@H](c2ccc(/C=C/c3ccccc3)cc2)[C@@H](CO)N1C(=O)C1CCCCC1,102.3*,-23.6,.,0.1,?,58.0,5.2,26.1
C[C@@H]1CCCCO[C@@H](CN(C)C(=O)Nc2cccc3ccccc23)[C@H](C)CN([C@H](C)CO)C(=O)c2cc(N(C)C)ccc2O1,101.7*,-36.1,0.3,1.9,97.5*,72.5,-34.5,0.0
C[C@H](CO)N1C[C@H](C)[C@@H](CN(C)C(=O)c2ccncc2)Oc2ncc(C3=CCCC3)cc2C1=O,-10.8,19.1,.,0.2,.,.,.,.
